Source: PubChem (Broad Institute)
This is a sample that favours compounds with a hit; in the whole collection about 1.6% have one here.
RAD54 branch = blocks human RAD54 Holliday junction branch migration; FAM/BHQ fluorescence; inhibition, % at 10.4 µM; hit rate 0.14% among 360,000;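 active = mean normalized replicate activity at least 40 and at least half of replicates scoring 40 or more; inconclusive = only one of the two criteria met; inactive = mean below 40 and under half of replicates reaching 40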;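 also: 0% = median of neutral control wells and 100% = median of positive control wells; inhibitors cause a drop in the FAM fluorescence signal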
SR-BI HDL uptake = inhibitors of mouse SR-BI mediated HDL lipid uptake; AID 488896; hit rate 0.96% among 320,000; inhibition, % at 12.5 µM; Q61009; ldlA[mSR-BI] CHO cells, DiI-HDL uptake fluorescence, 3 h;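 active = mean replicate inhibition of at least 70% and a set share of replicates each scoring 70 or more; inconclusive = meets just one of the two criteria; inactive = fails both criteria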;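 also: 0% = median of neutral control wells and 100% = median of positive control wells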
Target sequence (Q61009 whole entry, looked up): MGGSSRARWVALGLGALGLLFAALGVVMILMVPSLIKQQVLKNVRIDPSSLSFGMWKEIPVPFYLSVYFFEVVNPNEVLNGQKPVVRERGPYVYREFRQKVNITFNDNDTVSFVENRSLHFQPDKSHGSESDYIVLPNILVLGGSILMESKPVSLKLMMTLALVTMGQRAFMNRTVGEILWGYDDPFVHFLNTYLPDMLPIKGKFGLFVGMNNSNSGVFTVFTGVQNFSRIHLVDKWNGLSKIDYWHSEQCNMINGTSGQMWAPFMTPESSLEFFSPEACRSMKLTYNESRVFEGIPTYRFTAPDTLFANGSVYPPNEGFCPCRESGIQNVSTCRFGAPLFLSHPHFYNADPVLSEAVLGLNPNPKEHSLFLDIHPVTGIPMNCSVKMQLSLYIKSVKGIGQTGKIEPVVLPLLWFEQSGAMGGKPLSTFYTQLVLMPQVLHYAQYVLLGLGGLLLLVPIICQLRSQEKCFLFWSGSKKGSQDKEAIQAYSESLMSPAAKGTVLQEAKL
SR-BI DiI-HDL act = activators of SR-BI mediated HDL lipid uptake. CHO ldlA[mSR-BI] cells, DiI-HDL uptake fluorescence, 3 h; 100 = double the neutral-control signal. activation, % at 12.5 µM. hit rate 0.096% among 320,000. AID 504775;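 active = mean replicate activation of at least 60% and every replicate at or above 60%; inconclusive = mean or all-replicate condition met, but not both; inactive = mean below 60% and not all replicates reaching 60%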;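 also: 0% = median plate neutral-control signal and 100% = twice that signal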
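material = CHO ldlA[mSR-BI] cells | medium = Ham's F12 with 0.5% BSA, HEPES 25 mM, pH 7.4 | reagent = fluorescent DiI-HDL, 10 µg/mL final | compound dosing = single-point compound dose | incubation = 3 h, 37 °C | measured by = bottom-read fluorescence, 550/595 nm | measure = HDL uptake via cellular fluorescence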
dFosB act = activators of mouse delta FosB homodimer. purified delta FosB, TAMRA-CDK5 oligo fluorescence polarization; percent of positive-control signal above neutral wells. activation, % at 25 µM. P13346. hit rate 0.99% among 340,000;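 active = mean activation above about 17%, with every replicate also reaching it, limit read from the data, passing the limit was not always enough; inconclusive = only one of the two conditions met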
S100A4 MyoIIA = blocks human S100A4 binding to myosin IIA peptide; P26447; S100A4/TAMRA-MyoIIA peptide fluorescence polarization; inhibition, % at 10.7 µM; hit rate 0.14% among 360,000;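 active = mean inhibition of at least 70% across replicates, with every replicate also reaching that level; inconclusive = mean inhibition reaches 70% but some replicates fall short; inactive = mean inhibition below 70%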
Target sequence (P26447 whole entry, looked up): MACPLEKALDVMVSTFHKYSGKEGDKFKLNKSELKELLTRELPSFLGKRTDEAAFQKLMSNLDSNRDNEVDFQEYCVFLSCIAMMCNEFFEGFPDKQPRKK
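assay system = human S100A4 monomer with TAMRA-labelled myosin IIA peptide | also added = labelled myosin peptide probe, 5 nM | incubation = 5 min between mix addition and reading | control set = DMSO and TFP controls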
PvdQ inh = blocks Pseudomonas aeruginosa PvdQ acylase activity; inhibition, % at 10 µM; hit rate 0.063% among 340,000; purified PvdQ acylase, fluorescence plate reader; in the data active = inhibition above about 30%, passing the limit was not always enough; inconclusive = no clear call, values can overlap the other calls;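 also: 0% = vehicle neutral wells and 100% = reference inhibitor wells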
Numbers without * were called inactive; ? = inconclusive; . = not tested or not shown.

SMILES	RAD54 branch	SR-BI HDL uptake	SR-BI DiI-HDL act	dFosB act	S100A4 MyoIIA	PvdQ inh
COC(=O)c1cc(-c2ccc(OC)cc2)on1	1.4	-1.7	1.7	-15.0	-4.5	95.3*
COc1ccc(CCNC(=O)c2c(O)c3cc(OC)c(OC)cc3[nH]c2=O)cc1OC	1.9	.	.	.	-0.2	.
COCCCNC(=O)Cn1c(=O)n(Cc2ccc(C(=O)NCCc3ccc(OC)c(OC)c3)cc2)c(=O)c2ccccc21	-6.8	88.3*	-88.3	1.1	15.6	5.4
CCNC(=O)[C@@H]1[C@@H](CO)[C@@H]2Cn3c(ccc(-c4ccccc4)c3=O)[C@@H]2N1CC	-9.7	.	.	.	77.9*	.
COc1ccc(CNC(=O)CSc2nnc3c(n2)[nH]c2ccc(F)cc23)cc1	8.8	.	.	-1.9	-6.6	2.2
Cc1nc2c(C)c(C)c(C)c(C)c2nc1C	-6.1	.	.	.	-30.1	.
CCOc1cc(NC(=S)Nc2ccccc2OC)c(OCC)cc1NC(=O)c1ccccc1C	11.3	87.4*	-87.4	-7.4	.	8.2
COc1ccc(-c2csc(N3CCN(c4cc5c(cc4Cl)nc(-c4ccncc4)n5CCOCCO)CC3)n2)cc1	-3.1	60.5	-60.5	-13.7	-6.8	-13.1
CCN(C(=O)c1cn(C)c(=O)c2cc(OC)c(OC)cc12)c1cc(OC)ccc1OC	-4.3	-66.5	66.5*	-12.3	.	-3.3
COc1cccc(CNC(=O)C[C@@H]2C=C[C@H](NS(=O)(=O)c3ccccc3OC)[C@@H](CO)O2)c1	11.5	.	.	.	7.5	.
COc1ccc(-c2[nH]c(-c3ccc(Cl)cc3)nc2SCC(=O)Nc2nccs2)cc1	-2.7	83.2*	-83.2	11.6	-3.0	-7.3
CC(C)CC#Cc1ccc2c(c1)O[C@@H](CN(C)C(=O)C1CCCCC1)[C@H](C)CN([C@H](C)CO)S2(=O)=O	-0.9	.	.	.	9.1	.
Cc1ccc(F)cc1S(=O)(=O)N[C@H]1CCN(Cc2ccc(OC(C)C)cc2)C1	.	.	.	.	0.4	.
COc1ccc(N(CC(=O)N2CCc3ccccc32)S(=O)(=O)c2c(C)nn(C)c2C)cc1	2.4	2.2	-2.2	-13.4	2.9	0.1
COc1ccc(C(=O)Nc2ccc(NC(=O)c3cc(OC)c(OC)c(OC)c3)cn2)cc1	-6.8	76.8*	-76.8	-13.8	3.3	-18.9
O=C(C[C@H]1C[C@H]2c3cc(NC(=O)C4CCC4)ccc3O[C@H]2[C@@H](CO)O1)NCc1ccccc1	-2.0	.	.	.	2.1	.
Cc1noc(C)c1NC(=O)Nc1cccc2c1O[C@H](CN(C)C)[C@@H](C)CN([C@H](C)CO)C2=O	-13.9	.	.	.	-9.8	.
Cc1ccc(S(=O)(=O)Nc2cccc3c2O[C@H](CN(C)Cc2ccc(C(F)(F)F)cc2)[C@@H](C)CN([C@H](C)CO)C3=O)cc1	-2.1	.	.	.	11.3	.
O=C(/C=C/c1ccco1)Nc1ccc(N2CCCC2)cc1	.	2.7	-2.7	41.3*	-3.5	-5.2
CCN(CC)C(=O)Cn1cc(C(=O)C(=O)Nc2ccc3c(c2)OCCO3)c2ccccc21	-5.1	77.0*	-76.9	0.7	-7.6	-9.8
O=C(c1ccncc1)N1C[C@@H]2[C@H](c3ccccc31)[C@@H](CO)N2C(=O)c1ccncc1	-0.6	.	.	.	-24.9	.
CNc1nc(-c2ccc3c(c2)CCN3S(=O)(=O)c2ccccc2)c(C)s1	-9.7	25.6	-25.6	-12.3	0.0	-1.5
C[C@H](CO)N1C[C@H](C)[C@@H](CN(C)Cc2ccncc2)Oc2ncc(C#CCN(C)C)cc2C1=O	-8.7	.	.	.	-2.5	.
CCC(=O)N1[C@H](CNC(=O)CN2CCOCC2)[C@@H](c2ccccc2)[C@@H]1CO	0.3	.	.	.	.	.
COc1cc(NC(=O)c2ccc3c(c2)OCO3)c2ncccc2c1	16.9	78.0*	-78.0	-6.4	.	-10.4
SMILES	RAD54 branch	SR-BI HDL uptake	SR-BI DiI-HDL act	dFosB act	S100A4 MyoIIA	PvdQ inh
O=C(c1ccc(OCCN2CCCCC2)cc1)c1c(-c2ccc(O)cc2)sc2cc(O)ccc12	-4.6	19.2	-19.2	34.4*	3.0	-10.0
O=C(Nc1ccc(Cl)cc1)N[C@@H]1CC[C@H](CCNC(=O)c2ccccc2F)O[C@H]1CO	-6.5	.	.	.	?	.
CCOC(=O)Cn1nnc(-c2cc(OC)c(OC)c(OC)c2)n1	-7.0	-1.2	1.2	-5.3	-2.4	-5.6
CC(=O)N(C)C[C@@H]1Oc2ncc(-c3cccnc3)cc2C(=O)N([C@@H](C)CO)C[C@H]1C	-11.6	.	.	.	12.0	.
O=S(=O)(c1ccc(Cl)c(NC(=S)Nc2ccccc2N2CCOCC2)c1)N1CCOCC1	.	-12.0	12.0	-5.3	-0.5	-9.5
Cc1ccc(NC(=O)c2cnc(N3CCN(c4ccccn4)CC3)c3ccccc23)c(Br)c1	.	77.8*	-77.8	1.2	-6.8	2.6
O=C(N/N=C/c1cc(Cl)ccc1O)c1ccncc1	-6.8	115.4*	-115.4	-15.3	1.7	-10.0
O=C(C[C@@H]1CC[C@@H]2[C@H](COC[C@@H](O)CN2C(=O)c2ccc3c(c2)OCO3)O1)NCCN1CCCC1	.	.	.	.	72.7*	.
CCN1CCN(c2nc(-c3ccccn3)nc3ccccc23)CC1	24.6	-14.9	14.9	-7.8	.	-3.9
Oc1ccccc1Nc1nc(NCC2CCCO2)c2ccccc2n1 (centres undefined)	.	33.6	-33.6	24.7*	.	-3.3
C[C@H]1CN([C@@H](C)CO)C(=O)c2cc(NC(=O)CCCCCC(=O)Nc3ccccc3N)ccc2O[C@H]1CN(C)S(=O)(=O)c1cccs1	.	.	.	.	98.3*	.
CCCCOc1ccc(C(=O)NCC(=O)N(C)CC(=O)Nc2ccc(N3CCOCC3)cc2)cc1	-1.5	82.4*	-82.4	-5.5	2.4	-4.1
CCC1CN(C(=O)N2CCC(C(=O)NCCc3ccc(OC)cc3OC)CC2)c2ccccc2O1 (centres undefined)	-1.9	78.2*	-78.2	-12.3	2.0	5.6
C[C@H](CO)N1C[C@H](C)[C@@H](CN(C)C)Oc2ccc(NC(=O)Nc3ccc4c(c3)OCO4)cc2CC1=O	-3.7	.	.	.	44.9	.
O=C(N/N=C/c1ccc([N+](=O)[O-])o1)c1cc(-c2ccc(-c3ccccc3)cc2)nc2ccccc12	.	118.5*	-118.5	-10.9	12.7	-2.3
COc1ccc(/C=C2\Sc3ccc(C(=O)NC4CC4)cc3N(C)C2=O)cc1OC	15.7	75.6*	-75.6	-25.9	11.6	1.2
Cc1nnc(SCC(=O)NC23CC4CC(CC(C4)C2)C3)s1	-8.0	-1.0	1.0	-5.8	1.4	-12.8
COc1ccc(C(=O)Nc2ccc3oc(-c4cccnc4)nc3c2)cc1OC	.	50.3	-50.3	-18.3	-4.1	-8.2
CCOc1cccc(C(=O)Nc2ccc(N3CCCC3)cc2)c1	4.9	74.7*	-74.7	-1.8	-2.5	3.2
CCC(=O)N1[C@@H]2c3cccc(=O)n3C[C@@H]2[C@@H](CO)[C@@H]1C(=O)NCC1CC1	-11.2	.	.	.	1.3	.
C[C@@H]1CN([C@@H](C)CO)C(=O)c2cc(NC(=O)C3CC3)ccc2O[C@@H]1CN(C)Cc1ccncc1	-6.2	.	.	.	-11.7	.
